# Data as given in ChEMBL document CHEMBL1287654, “Anticancer activity of N-bis(trifluoromethyl)alkyl-N'-(polychlorophenyl) and N'-(1,2,4-triazolyl) ureas” (2010).
# Columns and labels:
# Format in all cases: functional
# NCI-H460 = assay: Growth inhibition of human NCI-H460 cells assessed as cell growth at 100 uM after 48 hrs by sulforhodamine B assay relative to control; conditions: NCI-H460, 48 h, read-out: Activity
# Procedure, shortened: (§1)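 One-dose pre-test on MCF7, NCI-H460 and SF-268. Cells were inoculated and pre-incubated on a microtiter plate, then given a single 10^-4 M dose and incubated 48 h. Growth was read spectrophotometrically and expressed as percent of untreated control cells; negative values indicate cell kill.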
# MCF7 [1] = assay: Growth inhibition of human MCF7 cells assessed as cell growth at 100 uM after 48 hrs by sulforhodamine B assay relative to control; conditions: MCF7, 48 h, read-out: Activity; procedure, shortened: as §1
# SF-268 [2] = assay: Growth inhibition of human SF268 cells assessed as cell growth at 100 uM after 48 hrs by sulforhodamine B assay relative to control; conditions: SF-268, 48 h, read-out: Activity; procedure, shortened: as §1
# HOP-62 = assay: Growth inhibition of human HOP62 cells after 48 hrs by sulforhodamine B assay; conditions: HOP-62, 48 h
# Procedure, shortened: (§2)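 NCI 60-cell-line main test over a five-log dose range. GI50 is the molar concentration giving half-growth inhibition, reported as log molar. Subpanel values are median GI50 across that subpanel's lines. Where 50% inhibition was not reached within the tested interval, the highest tested concentration was used.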
# A498 = assay: Growth inhibition of human A498 cells after 48 hrs by sulforhodamine B assay; conditions: A498, 48 h; procedure, shortened: as §2
# BT-549 = assay: Growth inhibition of human BT549 cells after 48 hrs by sulforhodamine B assay; conditions: BT-549, 48 h; procedure, shortened: as §2
# [3] = Growth inhibition of human melanoma cell after 48 hrs by sulforhodamine B assay
# Procedure, shortened: (§3)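 Subpanel median growth inhibitory concentration: the average sensitivity of each tumor-type subpanel of the NCI 60-cell-line panel, derived from per-cell-line GI50 values. GI50 values came from a five log dose range and are expressed as log molar concentration for 50% net growth inhibition.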
# [4] = Growth inhibition of human ovarian cancer cell after 48 hrs by sulforhodamine B assay; conditions: Cancer cell lines; procedure, shortened: as §3
# [5] = Growth inhibition of human colon cancer cell after 48 hrs by sulforhodamine B assay; conditions: Cancer cell lines; procedure, shortened: as §3
# [6] = Growth inhibition of human CNS cancer cell after 48 hrs by sulforhodamine B assay; conditions: Cancer cell lines; procedure, shortened: as §2
# UACC-62 = assay: Growth inhibition of human UACC62 cells after 48 hrs by sulforhodamine B assay; conditions: UACC-62, 48 h
# Procedure, shortened: (§4)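 NCI 60-cell-line main screen across nine tumor types, with five log dose range per compound. GI50 is the molar concentration giving half growth inhibition, reported as the log of the molar concentration that inhibits 50% net cell growth.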
# NCI/ADR-RES = assay: Growth inhibition of human NCI/ADR-RES cells after 48 hrs by sulforhodamine B assay; procedure, shortened: as §2
# [7] = Growth inhibition of human breast cancer cell after 48 hrs by sulforhodamine B assay; conditions: Cancer cell lines; procedure, shortened: as §3
# [8] = Growth inhibition of human leukemia cell after 48 hrs by sulforhodamine B assay; procedure, shortened: as §3
# [9] = Growth inhibition of human prostate cancer cell after 48 hrs by sulforhodamine B assay; conditions: Cancer cell lines; procedure, shortened: as §3
# HCT-15 = assay: Growth inhibition of human HCT15 cells after 48 hrs by sulforhodamine B assay; conditions: HCT-15, 48 h; procedure, shortened: as §2
# [10] = Growth inhibition of human renal cancer cell after 48 hrs by sulforhodamine B assay; conditions: Cancer cell lines; procedure, shortened: as §3
# [11] = Growth inhibition of human non-small lung cancer cell after 48 hrs by sulforhodamine B assay; conditions: Cancer cell lines; procedure, shortened: as §3
# UACC-257 = assay: Growth inhibition of human UACC257 cells after 48 hrs by sulforhodamine B assay; conditions: UACC-257, 48 h; procedure, shortened: as §4
# SK-MEL-2 = assay: Growth inhibition of human SK-MEL-2 cells after 48 hrs by sulforhodamine B assay; conditions: SK-MEL-2, 48 h; procedure, shortened: as §2
# NCI-H226 = assay: Growth inhibition of human NCI-H226 cells after 48 hrs by sulforhodamine B assay; conditions: NCI-H226, 48 h; procedure, shortened: as §2
# A549 = assay: Growth inhibition of human A549 cells after 48 hrs by sulforhodamine B assay; conditions: A549, 48 h; procedure, shortened: as §2
# MDA-MB-435 = assay: Growth inhibition of human MDA-MB-435 cells after 48 hrs by sulforhodamine B assay; conditions: MDA-MB-435, 48 h; procedure, shortened: as §2
# 786-0 = assay: Growth inhibition of human 786-0 cells after 48 hrs by sulforhodamine B assay; conditions: 786-0, 48 h; procedure, shortened: as §2
# MCF7 [12] = assay: Growth inhibition of human MCF7 cells after 48 hrs by sulforhodamine B assay; conditions: MCF7, 48 h; procedure, shortened: as §2
# SF-539 = assay: Growth inhibition of human SF539 cells after 48 hrs by sulforhodamine B assay; conditions: SF-539, 48 h; procedure, shortened: as §2
# OVCAR-3 = assay: Growth inhibition of human OVCAR-3 cells after 48 hrs by sulforhodamine B assay; conditions: OVCAR-3, 48 h; procedure, shortened: as §2
# SNB-75 = assay: Growth inhibition of human SNB75 cells after 48 hrs by sulforhodamine B assay; conditions: SNB-75, 48 h; procedure, shortened: as §4
# SF-268 [13] = assay: Growth inhibition of human SF268 cells after 48 hrs by sulforhodamine B assay; conditions: SF-268, 48 h; procedure, shortened: as §2
# SN12C = assay: Growth inhibition of human SN12C cells after 48 hrs by sulforhodamine B assay; procedure, shortened: as §4
# COLO 205 = assay: Growth inhibition of human COLO205 cells after 48 hrs by sulforhodamine B assay; conditions: COLO 205, 48 h; procedure, shortened: as §2
smiles,measurement,setting,value
CC(NC(=O)Nc1nnc[nH]1)(C(F)(F)F)C(F)(F)F,growth at 100 µM,NCI-H460,111%
same,growth at 100 µM,MCF7 [1],98%
same,growth at 100 µM,SF-268 [2],111%
CC(NC(=O)Nn1cnnc1)(C(F)(F)F)C(F)(F)F,growth at 100 µM,NCI-H460,94%
same,growth at 100 µM,MCF7 [1],81%
same,growth at 100 µM,SF-268 [2],105%
CCC(NC(=O)Nc1nnc[nH]1)(C(F)(F)F)C(F)(F)F,growth at 100 µM,NCI-H460,86%
same,growth at 100 µM,MCF7 [1],102%
same,growth at 100 µM,SF-268 [2],102%
CCC(NC(=O)Nn1cnnc1)(C(F)(F)F)C(F)(F)F,growth at 100 µM,NCI-H460,94%
same,growth at 100 µM,MCF7 [1],84%
same,growth at 100 µM,SF-268 [2],105%
CC(NC(=O)Nc1c(Cl)cccc1Cl)(C(F)(F)F)C(F)(F)F,growth at 100 µM,NCI-H460,85%
same,growth at 100 µM,MCF7 [1],82%
same,growth at 100 µM,SF-268 [2],84%
CC(NC(=O)Nc1c(Cl)cc(Cl)cc1Cl)(C(F)(F)F)C(F)(F)F,growth at 100 µM,NCI-H460,103%
same,growth at 100 µM,MCF7 [1],89%
same,growth at 100 µM,SF-268 [2],96%
CCC(NC(=O)Nc1c(Cl)cccc1Cl)(C(F)(F)F)C(F)(F)F,growth at 100 µM,NCI-H460,79%
same,growth at 100 µM,MCF7 [1],75%
same,growth at 100 µM,SF-268 [2],101%
CCC(NC(=O)Nc1c(Cl)cc(Cl)cc1Cl)(C(F)(F)F)C(F)(F)F,growth at 100 µM,NCI-H460,81%
same,growth at 100 µM,MCF7 [1],88%
same,growth at 100 µM,SF-268 [2],98%
CC(NC(=O)Nc1nc2ccccc2s1)(C(F)(F)F)C(F)(F)F,GI50,HOP-62,31.6 µM
same,GI50,A498,100 µM
same,GI50,BT-549,> 100 µM
same,GI50,[3],42.7 µM
same,GI50,[4],39.8 µM
same,GI50,[5],42.7 µM
same,GI50,[6],25.7 µM
same,GI50,UACC-62,> 100 µM
same,GI50,NCI/ADR-RES,> 100 µM
same,GI50,[7],50.1 µM
same,GI50,[8],21.9 µM
same,GI50,[9],56.2 µM
same,GI50,HCT-15,> 100 µM
same,GI50,[10],28.2 µM
same,GI50,[11],33.9 µM
CCC(NC(=O)Nc1nc2ccccc2s1)(C(F)(F)F)C(F)(F)F,GI50,UACC-257,20 µM
same,GI50,SK-MEL-2,15.8 µM
same,GI50,NCI-H226,15.8 µM
same,GI50,A549,15.8 µM
same,GI50,MDA-MB-435,20 µM
same,GI50,786-0,20 µM
same,GI50,[3],17.4 µM
same,GI50,[4],17.8 µM
same,GI50,[5],18.6 µM
same,GI50,[6],11.7 µM
same,GI50,[7],18.2 µM
same,GI50,[8],22.9 µM
same,GI50,[9],18.2 µM
same,GI50,[10],15.1 µM
same,GI50,[11],18.6 µM
same,GI50,MCF7 [12],15.8 µM
O=c1[nH]cc(F)c(=O)[nH]1 [FLUOROURACIL],GI50,HOP-62,0.398 µM
same,GI50,A498,0.398 µM
same,GI50,SF-539,0.0631 µM
same,GI50,[3],0.933 µM
same,GI50,[4],1.82 µM
same,GI50,[5],0.186 µM
same,GI50,OVCAR-3,0.0158 µM
same,GI50,[6],1.35 µM
same,GI50,SNB-75,79.4 µM
same,GI50,NCI/ADR-RES,0.316 µM
same,GI50,[7],1.38 µM
same,GI50,[8],0.562 µM
same,GI50,SF-268 [13],1.58 µM
same,GI50,[9],0.912 µM
same,GI50,SN12C,0.501 µM
same,GI50,[10],0.575 µM
same,GI50,[11],2 µM
same,GI50,MCF7 [12],0.0794 µM
same,GI50,COLO 205,0.158 µM
